# From ChEMBL document CHEMBL2390884, “Design, synthesis and antiproliferative activity studies of novel 1,2,3-triazole-dithiocarbamate-urea hybrids” (Eur J Med Chem, 2013)
# Legend:
# MGC-803 [1] = experiment: Induction of apoptosis in human MGC803 cells at 0.25 to 1 uM after 12 hrs by AnnexinV-FITC/propidium iodide staining-based flow cytometry (reference value: 2.8 %); type: functional
# MGC-803 [2] = experiment: Induction of apoptosis in human MGC803 cells after 12 hrs by AnnexinV-FITC/propidium iodide staining-based flow cytometry; type: functional, cell-based
# HEK293 = experiment: Cytotoxicity against human HEK293 cells up to 70 uM after 72 hrs by MTT assay; type: cell-based; details: hek293, 72 h
# Procedure, shortened: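 HEK293 cells seeded at 5×10^3 per well, grown 24 h at 37°C, then medium replaced with compound-containing medium over a concentration range; 72 h exposure; MTT (5 mg/mL stock) added for 4 h at 37°C, formazan dissolved in DMSO, absorbance read at 570 nm. Triplicate per concentration, experiment repeated three times.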
# [3] = Cytotoxicity against human EC9706 cells after 72 hrs by MTT assay; type: functional, cell-based; details: EC9706, 72 h
# MCF7 = experiment: Cytotoxicity against human MCF7 cells after 72 hrs by MTT assay; type: functional, cell-based; details: MCF7, 72 h
# MGC-803 [4] = experiment: Cytotoxicity against human MGC803 cells after 72 hrs by MTT assay; type: functional, cell-based; details: MGC-803, 72 h
# MGC-803 [5] = experiment: Cell cycle arrest in human MGC803 cells assessed as reduction in G1 phase accumulation after 12 to 24 hrs by propidium iodide staining-based flow cytometry; type: functional
# Procedure, shortened: (§1)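 Exponentially growing MGC-803 cells (5×10^5) treated at 0, 0.25, 0.5 or 1.0 µmol/L for 12 or 24 h; cells collected, fixed in ice-cold 70% ethanol, treated with buffer containing RNAse A and 0.1% Triton X-100, stained with PI; DNA content analysed by flow cytometry to give percentages of cells in G1, S and G2/M phases.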
# MGC-803 [6] = experiment: Cell cycle arrest in human MGC803 cells assessed as reduction in S phase accumulation after 12 to 24 hrs by propidium iodide staining-based flow cytometry; type: functional; procedure, shortened: as §1
# MGC-803 [7] = experiment: Cell cycle arrest in human MGC803 cells assessed as accumulation at G2/M phase after 12 to 24 hrs by propidium iodide staining-based flow cytometry; type: functional; procedure, shortened: as §1
# MGC-803 [8] = experiment: Cell cycle arrest in human MGC803 cells assessed as reduction in S phase accumulation at 0.25 to 1 uM by propidium iodide staining-based flow cytometry; type: functional; details: TDE = time-dependent effect; procedure, shortened: as §1
# MGC-803 [9] = experiment: Cell cycle arrest in human MGC803 cells assessed as reduction in G1 phase accumulation at 0.25 to 1 uM by propidium iodide staining-based flow cytometry; type: functional; details: TDE = time-dependent effect; procedure, shortened: as §1
# MGC-803 [10] = experiment: Cell cycle arrest in human MGC803 cells assessed as accumulation at G2/M phase at 1 uM after 24 hrs by propidium iodide staining-based flow cytometry; type: functional; procedure, shortened: as §1
# MGC-803 [11] = experiment: Cell cycle arrest in human MGC803 cells assessed as accumulation at G2/M phase at 0.25 uM after 24 hrs by propidium iodide staining-based flow cytometry; type: functional; procedure, shortened: as §1
# MGC-803 [12] = experiment: Cell cycle arrest in human MGC803 cells assessed as accumulation at G2/M phase at 0.5 uM after 24 hrs by propidium iodide staining-based flow cytometry; type: functional; procedure, shortened: as §1
# MGC-803 [13] = experiment: Cell cycle arrest in human MGC803 cells assessed as accumulation at G2/M phase at 1 uM after 12 hrs by propidium iodide staining-based flow cytometry; type: functional; procedure, shortened: as §1
# MGC-803 [14] = experiment: Cell cycle arrest in human MGC803 cells assessed as accumulation at S phase at 1 uM after 24 hrs by propidium iodide staining-based flow cytometry; type: functional; procedure, shortened: as §1
# MGC-803 [15] = experiment: Cell cycle arrest in human MGC803 cells assessed as accumulation at S phase at 0.5 uM after 24 hrs by propidium iodide staining-based flow cytometry; type: functional; procedure, shortened: as §1
# MGC-803 [16] = experiment: Cell cycle arrest in human MGC803 cells assessed as accumulation at S phase at 0.25 uM after 24 hrs by propidium iodide staining-based flow cytometry; type: functional; procedure, shortened: as §1
# MGC-803 [17] = experiment: Cell cycle arrest in human MGC803 cells assessed as accumulation at S phase at 1 uM after 12 hrs by propidium iodide staining-based flow cytometry; type: functional; procedure, shortened: as §1
# MGC-803 [18] = experiment: Cell cycle arrest in human MGC803 cells assessed as accumulation at S phase at 0.5 uM after 12 hrs by propidium iodide staining-based flow cytometry; type: functional; procedure, shortened: as §1
# MGC-803 [19] = experiment: Cell cycle arrest in human MGC803 cells assessed as accumulation at S phase at 0.25 uM after 12 hrs by propidium iodide staining-based flow cytometry; type: functional; procedure, shortened: as §1
# MGC-803 [20] = experiment: Cell cycle arrest in human MGC803 cells assessed as accumulation at G0/G1 phase at 1 uM after 24 hrs by propidium iodide staining-based flow cytometry; type: functional; procedure, shortened: as §1
# MGC-803 [21] = experiment: Cell cycle arrest in human MGC803 cells assessed as accumulation at G0/G1 phase at 0.25 uM after 24 hrs by propidium iodide staining-based flow cytometry; type: functional; procedure, shortened: as §1
# MGC-803 [22] = experiment: Cell cycle arrest in human MGC803 cells assessed as accumulation at G0/G1 phase at 1 uM after 12 hrs by propidium iodide staining-based flow cytometry; type: functional; procedure, shortened: as §1
# MGC-803 [23] = experiment: Cell cycle arrest in human MGC803 cells assessed as accumulation at G0/G1 phase at 0.5 uM after 12 hrs by propidium iodide staining-based flow cytometry; type: functional; procedure, shortened: as §1
# MGC-803 [24] = experiment: Cell cycle arrest in human MGC803 cells assessed as accumulation at G0/G1 phase at 0.25 uM after 12 hrs by propidium iodide staining-based flow cytometry; type: functional; procedure, shortened: as §1
# MGC-803 [25] = experiment: Induction of apoptosis in human MGC803 cells assessed as necrotic cells at 1 uM after 12 hrs by AnnexinV-FITC/propidium iodide staining-based flow cytometry (reference value: 2.4 %); type: functional
# MGC-803 [26] = experiment: Induction of apoptosis in human MGC803 cells assessed as necrotic cells at 0.25 uM after 12 hrs by AnnexinV-FITC/propidium iodide staining-based flow cytometry (reference value: 2.4 %); type: functional
# MGC-803 [27] = experiment: Induction of apoptosis in human MGC803 cells assessed as late apoptotic cells at 1 uM after 12 hrs by AnnexinV-FITC/propidium iodide staining-based flow cytometry (reference value: 3.0 %); type: functional
# MGC-803 [28] = experiment: Induction of apoptosis in human MGC803 cells assessed as late apoptotic cells at 0.5 uM after 12 hrs by AnnexinV-FITC/propidium iodide staining-based flow cytometry (reference value: 3.0 %); type: functional
# MGC-803 [29] = experiment: Induction of apoptosis in human MGC803 cells assessed as early apoptotic cells at 1 uM after 12 hrs by AnnexinV-FITC/propidium iodide staining-based flow cytometry (reference value: 2.8 %); type: functional
# MGC-803 [30] = experiment: Induction of apoptosis in human MGC803 cells assessed as early apoptotic cells at 0.5 uM after 12 hrs by AnnexinV-FITC/propidium iodide staining-based flow cytometry (reference value: 2.8 %); type: functional
# MGC-803 [31] = experiment: Induction of apoptosis in human MGC803 cells assessed as early apoptotic cells at 0.25 uM after 12 hrs by AnnexinV-FITC/propidium iodide staining-based flow cytometry (reference value: 2.8 %); type: functional
# MGC-803 [32] = experiment: Induction of apoptosis in human MGC803 cells assessed as viable cells at 1 uM after 12 hrs by AnnexinV-FITC/propidium iodide staining-based flow cytometry (reference value: 91.9 %); type: functional; details: MGC-803, 12 h, read-out: Activity
# MGC-803 [33] = experiment: Induction of apoptosis in human MGC803 cells assessed as viable cells at 0.25 uM after 12 hrs by AnnexinV-FITC/propidium iodide staining-based flow cytometry (reference value: 91.9 %); type: functional; details: MGC-803, 12 h, read-out: Activity
smiles,measurement,setting,value
CC(C)NC(=O)N1CCN(C(=S)SCc2cn(Cc3ccc(F)cc3)nn2)CC1,Activity,MGC-803 [1],31.4%
same,Activity,MGC-803 [2],Dose-dependent effect
same,Activity,HEK293,Non-toxic
same,IC50,[3],12200 nM
same,IC50,MCF7,1660 nM
same,IC50,MGC-803 [4],760 nM
same,Activity,MGC-803 [5],Dose-dependent effect
same,Activity,MGC-803 [6],Dose-dependent effect
same,Activity,MGC-803 [7],Dose-dependent effect
same,Activity,MGC-803 [8],tde
same,Activity,MGC-803 [9],tde
same,Activity,MGC-803 [10],79.02%
same,Activity,MGC-803 [11],58.94%
same,Activity,MGC-803 [12],69.88%
same,Activity,MGC-803 [13],68.68%
same,Activity,MGC-803 [14],15.91%
same,Activity,MGC-803 [15],20.57%
same,Activity,MGC-803 [16],25.21%
same,Activity,MGC-803 [17],12.65%
same,Activity,MGC-803 [18],32.65%
same,Activity,MGC-803 [19],40.91%
same,Activity,MGC-803 [20],2.32%
same,Activity,MGC-803 [21],13.78%
same,Activity,MGC-803 [22],3.62%
same,Activity,MGC-803 [23],22.18%
same,Activity,MGC-803 [24],37.35%
same,Activity,MGC-803 [25],1.2%
same,Activity,MGC-803 [26],0.5%
same,Activity,MGC-803 [27],2.4%
same,Activity,MGC-803 [28],1.8%
same,Activity,MGC-803 [29],31.4%
same,Activity,MGC-803 [30],17.2%
same,Activity,MGC-803 [31],9.2%
same,viability at 1 µM,MGC-803 [32],65%
same,viability at 0.25 µM,MGC-803 [33],88.1%
